pIC50: −log10 of the molar value.
Tests used:
RAW264.7 [1] = assay: Anti-inflammatory activity in mouse RAW264.7 cells assessed as inhibition of lipopolysaccharide-induced nitric oxide production incubated for 24 hrs by Griess reagent based assay; type: functional, cell-based; details: RAW264.7, 24 h
Summary of the method: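 LPS-stimulated RAW 264.7 macrophages; NO production read by Griess assay; inhibition expressed as IC50 (μM).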

RAW264.7 [2] = assay: (§1) Cytotoxicity against mouse RAW264.7 cells assessed as cell viability at 40 uM by MTT assay; type: cell-based; details: raw264.7, 40 µM
[3] = as §1; type: cell-based; details: RAW264.7 cells, read-out: Activity
RAW264.7 [4] = assay: Anti-inflammatory activity in mouse RAW264.7 cells assessed as inhibition of lipopolysaccharide-induced nitric oxide production at 80 uM incubated for 24 hrs by Griess reagent based assay; type: functional; details: RAW264.7, 24 h

pIC50 (RAW264.7 [1])	Compound	Activity (RAW264.7 [2])	viability at 40 µM [3] [%]	inhibition at 80 µM (RAW264.7 [4]) [%]
4.58	C=C1CC[C@]2(C(=O)O)CC[C@]3(C)C(=CC[C@@H]4[C@@]5(C)C[C@@H](O)[C@@H](O)C(C)(C)[C@@H]5CC[C@]43C)[C@@H]2[C@H]1C	Non-toxic	–	–
–	C[C@H]1[C@H](C)CC[C@]2(C(=O)O)CC[C@]3(C)C(=CC[C@@H]4[C@@]5(C)CC[C@H](O)C(C)(C)[C@@H]5CC[C@]43C)[C@H]12 [URSOLIC ACID]	–	< 70	–
–	CC1(C)[C@@H]2C[C@@]3(CC[C@]4(C)[C@@H]5[C@@H]3[C@@H]1O[C@]5(O)C[C@@H]1[C@@]3(C)C[C@@H](O)[C@@H](O)C(C)(C)[C@@H]3CC[C@]14C)C(=O)O2	Non-toxic	–	< 50
–	C[C@H]1[C@H](C)CC[C@]2(C(=O)O)CC[C@]3(C)C(=CC[C@@H]4[C@@]5(C)C[C@@H](O)[C@H](O)C(C)(C)[C@@H]5CC[C@]43C)[C@H]12 [COROSOLIC ACID]	–	< 70	–
–	C[C@H]1[C@H](C)CC[C@]2(C(=O)O)CC[C@]3(C)C(=CC[C@@H]4[C@@]5(C)C[C@@H](O)[C@@H](O)C(C)(C)[C@@H]5CC[C@]43C)[C@H]12 [PYGENIC ACID A]	–	< 70	–
4.39	CC1(C)CC[C@]2(C(=O)O)CC[C@]3(C)C(=CC[C@@H]4[C@@]5(C)C[C@@H](O)[C@@H](O)[C@](C)(CO)[C@@H]5CC[C@]43C)[C@@H]2C1	Non-toxic	–	–
–	C[C@@H]1[C@@H]2C[C@@]3(CC[C@]4(C)[C@@H]5[C@@H]3[C@]1(C)O[C@]5(O)C[C@@H]1[C@@]3(C)C[C@@H](O)[C@@H](O)C(C)(C)[C@@H]3CC[C@]14C)C(=O)O2	Non-toxic	–	< 50
4.56	CC1(C)CC[C@]2(C(=O)O)CC[C@]3(C)C(=CC[C@@H]4[C@@]5(C)C[C@@H](O)[C@@H](O)C(C)(C)[C@@H]5CC[C@]43C)[C@@H]2C1	Non-toxic	–	–
–	CC1(C)[C@H](O)[C@H](O)C[C@]2(C)[C@H]3CC=C4[C@@H]5C[C@](C)(CO)CC[C@]5(C(=O)O)CC[C@@]4(C)[C@]3(C)CC[C@@H]12	Non-toxic	–	< 50
–	C[C@H]1[C@H](C)CC[C@@]23CC[C@@]4(C)[C@]5(C)CC[C@H]6C(C)(C)[C@H](O)[C@H](O)C[C@]6(C)[C@H]5CC(=O)[C@]4(OC2=O)[C@H]13	Non-toxic	–	< 50
4.47	C[C@H]1[C@H](C)CC[C@@]23CC[C@]4(C)[C@](OC2=O)([C@H](O)C[C@@H]2[C@@]5(C)C[C@@H](O)[C@@H](O)C(C)(C)[C@@H]5CC[C@]24C)[C@H]13	Non-toxic	–	–
–	CC1(C)CC[C@@]23CC[C@@]4(C)[C@]5(C)CC[C@H]6C(C)(C)[C@H](O)[C@H](O)C[C@]6(C)[C@H]5CC(=O)[C@]4(OC2=O)[C@@H]3C1	–	< 70	–
4.60	C[C@@H]1CC[C@]2(C(=O)O)CC[C@]3(C)C(=CC[C@@H]4[C@@]5(C)C[C@@H](O)[C@H](O)C(C)(C)[C@@H]5CC[C@]43C)[C@@H]2[C@]1(C)O [TOMENTIC ACID]	Non-toxic	–	–
–	C[C@@H]1CC[C@]2(C(=O)O)CC[C@]3(C)C(=CC[C@@H]4[C@@]5(C)C[C@@H](O)[C@@H](O)C(C)(C)[C@@H]5CC[C@]43C)[C@@H]2[C@]1(C)O [EUSCAPHIC ACID]	Non-toxic	–	< 50

Compound	pIC50 (RAW264.7 [1])	Activity (RAW264.7 [2])	viability at 40 µM [3] [%]	inhibition at 80 µM (RAW264.7 [4]) [%]
O=c1c(O)c(-c2ccc(O)c(O)c2)oc2cc(O)cc(O)c12 [QUERCETIN]	4.78	–	–	–
